In ChEMBL document CHEMBL1123291, “Modified di- and tripeptides of the C-terminal portion of oxytocin and vasopressin as possible cognition activation agents” (1986):
Non-standard residues stand in square brackets, D forms with d. Residues, ends and D or L forms follow the SMILES beside them. ξ: configuration not given here. *: point of attachment. ξArg(NO2) = N=C(NCCCC(N)C(=O)O)N[N+](=O)[O-]; Cbz = O=C(OCc1ccccc1)*; Boc = CC(C)(C)OC(=O)*; ξK = NCCCCC(N)C(=O)O

Legend:
Type in all cases: functional
Rattus norvegicus [1] = assay: Ability (% reversal in rats) to reverse electroconvulsive shock-induced amnesia in rodents at a dose of 0.0010 (mg/kg) (following i.m. administration)
Summary of the method: (§1)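 Passive avoidance (step-through, lighted vs darkened compartment). […], ECS (20 mA, 1 s) was given transcorneally via saline-soaked electrodes, and maximal hindlimb extension was required. Drug was given im at selected doses 2 h post-training. One hour later, entry latency to the dark side was recorded, with 60 s counted as retention. At least 75% of ECS controls had to be amnesic. Replicates were mostly not run.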

Rattus norvegicus [2] = assay: Ability (% reversal in rats) to reverse electroconvulsive shock-induced amnesia in rodents at a dose of 0.010 (mg/kg) administered intramuscularly (im); summary of the method: as §1
Rattus norvegicus [3] = assay: Ability (% reversal in rats) to reverse electroconvulsive shock-induced amnesia in rodents at a dose of 0.10 (mg/kg) (following intramuscular dosing); summary of the method: as §1
Rattus norvegicus [4] = assay: Compound was tested for its ability (% reversal in rats) to reverse electroconvulsive shock-induced amnesia in rodents at a dose of 10 (mg/kg) administered intramuscularly (im); summary of the method: as §1
Rattus norvegicus [5] = assay: Compound was tested for its ability (% reversal in rats) to reverse electroconvulsive shock-induced amnesia in rodents at a dose of 1 (mg/kg) administered intramuscularly (im); summary of the method: as §1
Rattus norvegicus [6] = assay: Compound was tested for its ability (% reversal in rats) to reverse electroconvulsive shock-induced amnesia in rodents at a dose of 100 (mg/kg) administered intramuscularly (im); summary of the method: as §1
Mus musculus [7] = assay: Ability to reverse electroconvulsive shock-induced amnesia in rodents following 0.1 mg/kg i.m. administration.; conditions: route intramuscular; summary of the method: as §1
Mus musculus [8] = assay: Ability to reverse electroconvulsive shock-induced amnesia in rodents following 0.01 mg/kg i.m. administration.; conditions: route intramuscular; summary of the method: as §1
Mus musculus [9] = assay: Ability to reverse electroconvulsive shock-induced amnesia in rodents following 1 ug/kg i.m. administration.; summary of the method: as §1
Rattus norvegicus [10] = assay: Compound was tested for its ability (% reversal in rats) to reverse electroconvulsive shock-induced amnesia in rodents at a dose of 0.010 (mg/kg) administered intramuscularly (im).; summary of the method: as §1

Structure (SMILES) | Reversal (Rattus norvegicus [1]) [%] | Reversal (Rattus norvegicus [2]) [%] | Reversal (Rattus norvegicus [3]) [%] | Reversal (Rattus norvegicus [4]) [%] | Reversal (Rattus norvegicus [5]) [%] | Reversal (Rattus norvegicus [6]) [%] | Reversal (Mus musculus [7]) [%] | Reversal (Mus musculus [8]) [%] | Reversal (Mus musculus [9]) [%] | Reversal (Rattus norvegicus [10]) [%]
CC(C)CC(OCC1CCCN1C(=O)OCc1ccccc1)C(=O)NCC(N)=O (stereo unspecified) | 33 | 0 | 0 | – | – | – | – | – | – | –
Cc1ccc(S(=O)(=O)N2CCCC2CN[C@@H](CC(C)C)C(=O)NCC(N)=O)cc1 (stereo partly specified) | 0 | 0 | 34 | 62 | 75 | 87 | – | – | – | –
O=C(O)CNC(=O)COCC1CCCN1C(=O)OCc1ccccc1 (stereo unspecified) | 14 | 43 | 57 | – | – | – | – | – | – | –
CC(C)CC(CSCC(=O)O)NC(=O)c1ccccn1 (stereo unspecified) | 57 | 0 | 14 | – | – | – | – | – | – | –
NCCCC[C@H](NC(=O)[C@@H]1CCCN1C(=O)OCc1ccccc1)C(=O)NCC(N)=O (Cbz-Pro-Lys-Gly-NH2) | – | – | – | – | – | – | 63 | 100 | 9 | –
O=C(O)COCC1CCCN1C(=O)OCc1ccccc1 (stereo unspecified) | 40 | 40 | 50 | 62 | 37 | 62 | – | – | – | –
CC(C)CC(/C=C/CC(N)=O)NC(=O)C1CCCN1C(=O)OCc1ccccc1 (stereo unspecified) | 33 | 77 | 44 | – | – | – | – | – | – | –
CCSCCNC(=O)C(CC(C)C)SCC1CCCN1C(=O)OCc1ccccc1 (stereo unspecified) | 33 | 0 | 0 | – | – | – | – | – | – | –
NCCCC[C@H](NC(=O)[C@@H]1CCCN1C(=O)[C@@H]1CSSC[C@H](N)C(=O)N[C@@H](Cc2ccc(O)cc2)C(=O)N[C@@H](Cc2ccccc2)C(=O)N[C@@H](CCC(N)=O)C(=O)N[C@@H](CC(N)=O)C(=O)N1)C(=O)NCC(N)=O | 20 | – | 56 | – | – | – | 67 | 58 | 58 | 20
CC(C)(C)OC(=O)N1CCC[C@H]1C(=O)N[C@@H](CCCCN)C(=O)NCC(N)=O (Boc-Pro-Lys-Gly-NH2) | – | – | – | – | – | – | 33 | 17 | 25 | –
NC(=O)CNC(=O)[C@H](CCCCNC(=O)OCc1ccccc1)NC(=O)[C@@H]1CCCN1 (H-Pro-Lys(Cbz)-Gly-NH2) | 60 | – | 60 | – | – | – | 100 | 92 | 66 | 40
NCCCC[C@H](NC(=O)[C@@H]1CCCN1)C(=O)NCC(N)=O (H-Pro-Lys-Gly-NH2) | 78 | 78 | 78 | – | – | – | 39 | 48 | 100 | –
NC(=O)CC[C@@H]1NC(=O)[C@H](Cc2ccccc2)NC(=O)[C@H](Cc2ccc(O)cc2)NC(=O)[C@@H](N)CSSC[C@@H](C(=O)N2CCC[C@H]2C(=O)N[C@@H](CCCN=C(N)N)C(=O)NCC(N)=O)NC(=O)[C@H](CC(N)=O)NC1=O | 0 | 100 | 60 | – | – | – | – | – | – | –
CC(C)CC(CSCC(=O)O)NC(=O)C1CCCN1C(=O)OCc1ccccc1 (stereo unspecified) | 57 | 57 | 14 | – | – | – | 69 | 77 | 69 | –
NC(=O)CNC(=O)[C@@H](N)CCCN=C(N)N (H-Arg-Gly-NH2) | – | – | – | – | – | – | 27 | 20 | 51 | –
CC(C)(C)OC(=O)N1CCCC1CN[C@@H](CCCCNC(=O)OCc1ccccc1)C(=O)NCC(N)=O (stereo partly specified) | 16 | 33 | 16 | – | – | – | – | – | – | –
CC(C)C[C@H](NC(=O)[C@@H]1CCCN1C(=O)OCc1ccccc1)C(=O)NCC(N)=O (Cbz-Pro-Leu-Gly-NH2) | – | – | – | – | – | – | 100 | 47 | 93 | –
CC(C)(C)OC(=O)NC(CCC/N=C(\N)N[N+](=O)[O-])C(=O)NCC(N)=O (stereo unspecified) (Boc-[ξArg(NO2)]-Gly-NH2) | – | – | – | – | – | – | 73 | 53 | 33 | –
CC(C)(C)OC(=O)NCCCCC(NC(=O)OCc1ccccc1)C(=O)NCC(N)=O (stereo unspecified) (Cbz-[ξK](Boc)-Gly-NH2) | – | – | – | – | – | – | 33 | 25 | 33 | –
Cc1ccc(S(=O)(=O)N2CCCC2C(=O)NC(CNCC(=O)O)CC(C)C)cc1 (stereo unspecified) | 17 | 33 | 17 | – | – | – | – | – | – | –
CC(C)CC1CN(C[C@H](CC(C)C)NC(=O)[C@@H]2CCC(=O)N2)CC(=O)N1 (stereo partly specified) | – | – | – | 0 | 0 | 0 | – | – | – | –
